This note sets out measurements from ChEMBL document CHEMBL1138870, “In vitro and in vivo efficacy and in vitro metabolism of 1-phenyl-3-aryl-2-propen-1-ones against Plasmodium falciparum” (Bioorg Med Chem Lett, 2006).

As a reminder, the half-life is how long it takes for the measured level to halve. As a reminder, the IC50 is the concentration at which inhibition is half-maximal. A higher IC50 goes with weaker potency.

Calls of active or inactive are those of the source. No cut-off for these calls is given here.

Data set [1] in a line: Metabolic stability in mouse liver microsomes. The class given is ADME, Microsome.
Data set [2] deals with Plasmodium falciparum. Briefly: Antimalarial activity against Plasmodium falciparum D6. In kind it is functional, organism-based. In outline:
(§1)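 Cultured P. falciparum parasites were exposed to compound, and inhibition of [³H]hypoxanthine uptake was measured to give the IC50. Values come from a single experiment.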

A further data set has as its system Mus musculus. Briefly: Effect on survival of mice (Mus musculus) infected with Plasmodium berghei at 640 mg/kg, perorally. The class given is functional, organism-based. The arrangement: dose 640 mg/kg. Summed up:
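Mice were inoculated intraperitoneally on day 0 with 1.0 × 10⁶ P. berghei P-line-infected red cells. Compound was dissolved in DMSO, diluted with 0.5% hydroxyethylcellulose and 0.1% Tween, and given orally once daily on days 3–7 at 640 mg/kg/dose. Survival of five treated mice was compared with five untreated infected controls.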

Data set [3] has as its system Plasmodium falciparum. Briefly: Resistance index, IC50 of Plasmodium falciparum W2/IC50 Plasmodium falciparum D6. The class given is ADME, organism-based. Particulars: in vitro. Summed up: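 Ratio of IC50 against P. falciparum W2 to IC50 against strain D6. Each IC50 comes from in vitro inhibition of [3H]hypoxanthine uptake by the parasites, with values from a single experiment.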

Data set [4] deals with Plasmodium falciparum. Briefly: Antimalarial activity against Plasmodium falciparum W2. In kind it is functional, organism-based. Summed up:
as §1

In turn, `COc1ccc(C(=O)/C=C/c2ccnc3ccccc23)cc1OC` had a half-life in data set [1] of 15.6 min. Besides, the IC50 stood at 880 nM with Plasmodium falciparum [2] and 500 nM with Plasmodium falciparum [4]. In the data set with Mus musculus, the result was inactive. Moreover, the “Ratio IC50” value in the data set on Plasmodium falciparum [3] was found to be 0.57.
`COc1ccc(C(=O)/C=C/c2ccnc3ccccc23)cc1F` showed a half-life in data set [1] of 30.6 min. The IC50 is 930 nM with Plasmodium falciparum [2] and 3200 nM in the data set on Plasmodium falciparum [4]. In the data set on Mus musculus, the outcome was inactive. In addition, the “Ratio IC50” value with Plasmodium falciparum [3] is given as 3.4.
In turn, `O=C(/C=C/c1cnc2ccccc2c1)c1cc(Cl)ccc1Cl` gave a half-life in data set [1] of 24.6 min. The IC50 in the data set with Plasmodium falciparum [2] is 620 nM; in the data set with Plasmodium falciparum [4], 1700 nM. For the same compound, the outcome in the data set with Mus musculus was inactive. For the same compound, the “Ratio IC50” value with Plasmodium falciparum [3] was found to be 2.7.
